Assay results: ChEMBL document CHEMBL1131622, “(+/-)-trans-2-[3-methoxy-4-(4-chlorophenylthioethoxy)-5-(N-methyl-N- hydroxyureidyl)methylphenyl]-5-(3,4, 5-trimethoxyphenyl)tetrahydrofuran (CMI-392), a potent dual 5-lipoxygenase inhibitor and platelet-activating factor receptor antagonist” (J Med Chem, 1998)
Where “and” joins values, the source holds several entries; their conditions need not be identical. Equal entries are not always repeated.

Legend:
Mus musculus [1] = assay: In vivo inhibition against PAF induced hemoconcentration in mice at a concentration of 3 mg/kg; assay type: functional
Outline: (§1)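 Mice given compound iv at 3 mg/kg in 0.5% DMSO saline, then PAF (10 μg, in 0.25% BSA/saline) iv by tail vein 15 min later. Tail blood taken 15 min after PAF for hematocrit; percent inhibition relative to vehicle control.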

[2] = Half-life was determined; assay type: ADME; settings: human
Homo sapiens [3] = species: Homo sapiens; assay: (§2) Compound was evaluated for inhibiting production of LTB4 in calcium Ionophore (A23187) activated human whole blood.; assay type: functional
Outline: (§3)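 Heparinized human whole blood (1 mL) preincubated with compound in DMSO 15 min at 37 °C, then stimulated with A23187 (50 μM final) 30 min at 37 °C; plasma LTB4 measured by EIA. IC50 by regression; percent inhibition also reported at 3 μM.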

[4] = In vivo activity against platelet activating factor (PAF)-induced hemoconcentration in mouse.; assay type: functional; outline: as §1
[5] = target: Platelet-activating factor receptor (Homo sapiens, UniProt P25105); assay: Displacement of [3H]PAF from PAF receptor of human platelet membranes
Sequence of Platelet-activating factor receptor (P25105 whole entry): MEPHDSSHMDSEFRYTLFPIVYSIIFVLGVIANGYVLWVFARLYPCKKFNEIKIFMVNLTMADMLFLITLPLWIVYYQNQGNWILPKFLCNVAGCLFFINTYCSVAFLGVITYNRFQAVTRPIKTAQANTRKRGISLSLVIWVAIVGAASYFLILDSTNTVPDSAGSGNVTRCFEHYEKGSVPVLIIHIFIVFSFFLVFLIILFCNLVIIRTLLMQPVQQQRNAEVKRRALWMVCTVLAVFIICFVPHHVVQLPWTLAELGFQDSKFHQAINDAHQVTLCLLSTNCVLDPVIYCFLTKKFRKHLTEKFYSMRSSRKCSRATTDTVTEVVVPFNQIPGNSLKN

Mus musculus [6] = assay: In vivo activity against arachidonic acid induced ear edema in mouse.; assay type: functional
Outline: (§4)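 Compound given iv at 3 mg/kg in 0.5% DMSO saline 15 min before topical arachidonic acid (0.5 mg in acetone/pyridine/water 97:2:1) on both ears of mice. Sacrifice at 1 h; 7-mm ear punches weighed, edema as mean wet weight.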

Mus musculus [7] = assay: (§5) In vivo activity against acute TPA-induced ear edema in mouse.; assay type: functional
Outline: (§6)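 Mice, 8 per group, TPA in acetone (10 μL) applied topically to both ear surfaces with or without drug. Sacrifice at 6 h; punch biopsies weighed, MPO measured spectrophotometrically in homogenized tissue, histology also done; compared with maximal control.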

[8] = target: T1, Polyunsaturated fatty acid 5-lipoxygenase (Rattus norvegicus, UniProt P12527); assay: Inhibition of 5-lipoxygenase mediated conversion of [14C]arachidonic acid to leukotrienes in RBL-2H3 cells; assay type: cell-based
T1 sequence (P12527 whole entry): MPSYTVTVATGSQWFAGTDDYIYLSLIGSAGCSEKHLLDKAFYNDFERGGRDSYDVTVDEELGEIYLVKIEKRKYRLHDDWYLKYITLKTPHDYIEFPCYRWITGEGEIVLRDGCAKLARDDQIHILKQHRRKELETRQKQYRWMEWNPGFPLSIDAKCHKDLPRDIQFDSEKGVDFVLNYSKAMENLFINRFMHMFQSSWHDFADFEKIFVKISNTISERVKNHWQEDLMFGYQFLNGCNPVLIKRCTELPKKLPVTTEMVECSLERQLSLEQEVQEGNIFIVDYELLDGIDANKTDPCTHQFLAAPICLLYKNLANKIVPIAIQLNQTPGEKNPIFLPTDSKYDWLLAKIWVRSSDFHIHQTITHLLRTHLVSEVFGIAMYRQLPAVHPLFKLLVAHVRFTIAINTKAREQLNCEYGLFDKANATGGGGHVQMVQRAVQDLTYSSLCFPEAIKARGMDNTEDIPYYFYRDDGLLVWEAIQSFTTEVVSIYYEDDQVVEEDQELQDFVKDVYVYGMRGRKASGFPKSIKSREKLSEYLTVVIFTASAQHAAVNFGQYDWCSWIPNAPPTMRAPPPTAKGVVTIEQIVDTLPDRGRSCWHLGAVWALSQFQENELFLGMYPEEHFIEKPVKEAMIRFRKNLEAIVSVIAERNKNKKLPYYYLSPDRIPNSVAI
Outline: (§7)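 Lysate plus compound (DMSO) in buffer with 0.1 M NaCl, 0.7 mM CaCl2, 20 min room temperature, then [14C]AA substrate mix 5 min 37 °C. Products extracted, resolved by silica TLC, autoradiography/densitometry; IC50 by regression.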

Mus musculus [9] = assay: In vivo activity against chronic TPA-induced ear edema in mouse.; assay type: functional
Outline: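 Mice, 8 per group, TPA in acetone (10 μL) applied topically to both ears once a day every 2 days for 10 days. Drug applied topically twice daily over the last 3 days. Punch biopsies weighed; MPO measured spectrophotometrically; histology also done.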

Mus musculus [10] = assay: as §5; assay type: functional; outline: as §6; remark: listed apart in the source
Mus musculus [11] = assay: In vivo inhibition against arachidonic acid induced ear Edema in mice at a concentration of 3 mg/kg; assay type: functional; outline: as §4
Homo sapiens [12] = species: Homo sapiens; assay: In vitro inhibition of LTB4 production in human whole blood; assay type: functional; outline: as §3
Homo sapiens [13] = species: Homo sapiens; assay: as §2; assay type: functional; set-up: concentration or dose not given beside the values; outline: as §3
[14] = target: T1, Polyunsaturated fatty acid 5-lipoxygenase; assay: 5-lipoxygenase inhibitory activity determined by measuring the conversion of [14C]arachidonic acid to leukotrienes in RBL-2H3 cell using thin-layer chromatography.; assay type: cell-based; outline: as §7

| IC50 (Homo sapiens [3]) [µM] | IC50 [5] [µM] | IC50 [8] [µM] | Structure (SMILES) | inhibition in vivo at 3 mg/kg (Mus musculus [1]) [%] | inhibition in vivo at 3 mg/kg (Mus musculus [11]) [%] | Inhibition (Homo sapiens [13]) [%] | further results |
| --- | --- | --- | --- | --- | --- | --- | --- |
| 7.8 | 0.01 | 0.1 | COc1cc([C@@H]2CC[C@@H](c3cc(OC)c(OC)c(OC)c3)O2)cc(CNC(=O)N(C)O)c1OCCSc1ccc(Cl)cc1 (racemic) | 56 | 46 | – | half-life [2]: 30 min; ED50 [4]: 2.2 mg/kg; ED50 (Mus musculus [6]): 1.8 mg/kg; ED50 (Mus musculus [7]): 269 ug ear-1; ED50 (Mus musculus [9]): 552 ug ear-1 and 580 ug ear-1; ED50 (Mus musculus [10]): 299 ug ear-1; IC50 (Homo sapiens [12]): 7.8 µM |
| – | 0.023 | 0.033 | CCCCN(O)C(=O)Nc1cc([C@@H]2CC[C@@H](c3cc(OC)c(OC)c(OC)c3)O2)cc(OC)c1OCCSc1ccccc1Br (racemic) | 34 | 26 | 48 | – |
| 0.1 | – | 0.298 | CC(C#Cc1ccc(Oc2ccc(F)cc2)o1)N(O)C(N)=O (stereo not drawn) | – | – | – | – |
| 3.5 | – | – | CCCCN(O)C(=O)Nc1cc([C@@H]2CC[C@@H](c3cc(OC)c(OC)c(OC)c3)O2)cc(OC)c1OCCC | – | – | – | – |
| – | 0.039 | 0.071 | CCCCN(O)C(=O)Nc1cc([C@@H]2CC[C@@H](c3cc(OC)c(OC)c(OC)c3)O2)cc(OC)c1OCCSc1ccc(OC)cc1 (racemic) | 24 | 3 | 32 | – |
| – | 0.025 | 0.161 | CCCCN(O)C(=O)Nc1cc([C@@H]2CC[C@@H](c3cc(OC)c(OC)c(OC)c3)O2)cc(OC)c1OCCS(=O)(=O)c1ccccc1Br (racemic) | 60 | – | 19 | – |
| – | 0.045 | 0.017 | CCCCN(O)C(=O)Nc1cc([C@@H]2CC[C@@H](c3cc(OC)c(OC)c(OC)c3)O2)cc(OC)c1OCCSc1ccc(Cl)c(Cl)c1 (racemic) | 26 | 26 | 61 | – |
| – | 0.167 | – | CCCCN(O)C(=O)NCc1cc([C@@H]2CC[C@@H](c3cc(OC)c(OC)c(OC)c3)O2)cc(OC)c1OCCSc1ccc(Cl)cc1 (racemic) | – | – | 26 | – |
| – | 0.002 | 0.118 | CCCCN(O)C(=O)Nc1cc([C@@H]2CC[C@@H](c3cc(OC)c(OC)c(OC)c3)O2)cc(OC)c1OCCSc1c(F)c(F)cc(F)c1F (racemic) | 59 | 30 | 3 | – |
| – | 0.038 | – | CCCCN(O)C(=O)Nc1cc([C@@H]2CC[C@@H](c3cc(OC)c(OC)c(OC)c3)O2)cc(OC)c1OCCS(=O)(=O)c1ccc(Br)cc1 (racemic) | 29 | 35 | 72 | – |
| 6.5 | 0.02 | – | CCCCN(O)C(=O)Nc1cc([C@@H]2CC[C@@H](c3cc(OC)c(OC)c(OC)c3)O2)cc(OC)c1OCCSc1ccc(Cl)cc1 (racemic) | 43 | 39 | – | IC50 [14]: 0.058 µM |
| – | 0.285 | 0.52 | CCCCN(O)C(=O)Nc1cc([C@@H]2CC[C@@H](c3cc(OC)c(OC)c(OC)c3)O2)cc(OC)c1OCCS(=O)(=O)c1c(F)c(F)cc(F)c1F (racemic) | 50 | 12 | – | – |
| 7.5 | 0.022 | 0.043 | CCCCN(O)C(=O)Nc1cc([C@@H]2CC[C@@H](c3cc(OC)c(OC)c(OC)c3)O2)cc(OC)c1OCCSc1cccc(Br)c1 (racemic) | 28 | 40 | – | – |
| – | – | – | CC(c1cc2ccccc2s1)N(O)C(N)=O (stereo not drawn) [ZILEUTON] | – | – | 1 | – |
| 1.2 | 0.021 | 0.019 | CCCCN(O)C(=O)Nc1cc([C@@H]2CC[C@@H](c3cc(OC)c(OC)c(OC)c3)O2)cc(OC)c1OCCSc1ccc(Br)cc1 (racemic) | – | – | – | – |
